pEC50, pIC50, pKi: −log10 of the molar value.
Columns and labels:
[1] = target: T1, Lysophosphatidic acid receptor 1 (Homo sapiens, UniProt Q92633); assay: (§1) Inhibition of LPA-induced calcium transients in RH7777 rat hepatoma cells expressing LPA1 receptor; No effect; format: functional, cell-based
Method in brief: (§2)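 Fura-2 Ca2+ assay. RH7777 cells stably expressing LPA1, LPA2 or LPA3, or PC-3 cells (endogenous LPA1-3), seeded at 50000 cells/well on poly-D-lysine and grown overnight. Serum-starved in modified Krebs, pH 7.4, for 6-8 h (PC-3: 12 h), then Fura-2 AM loaded for 35 min. Compound added at 15 s; wells read 80-120 s. Transient taken as peak minus baseline 340/380 ratio. Antagonism: LPA 18:1 coapplied; highest concentration 30 μM.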

PC-3 = assay: Inhibitory concentration against LPA expressed in PC-3 cells; Weak antagonist; format: functional, cell-based, Homo sapiens; method in brief: as §2
[2] = target: T1, Lysophosphatidic acid receptor 1; assay: as §1; format: functional, cell-based; remark: listed apart in the source
[3] = target: T2, Lysophosphatidic acid receptor 2 (Homo sapiens, UniProt Q9HBW0); assay: Inhibition of LPA-induced calcium transients in RH7777 rat hepatoma cells expressing LPA2 receptor; format: functional, cell-based
[4] = target: T2, Lysophosphatidic acid receptor 2; assay: Inhibition of LPA-induced calcium transients in RH7777 rat hepatoma cells expressing LPA2 receptor; No effect; format: functional, cell-based; method in brief: as §2
[5] = Percent maximal efficacy in PC-3 cells; format: functional, Homo sapiens
Method in brief: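 PC-3 human prostate cancer cells, which express LPA1-3 endogenously, 50000 cells/well. Serum-starved 12 h in modified Krebs, loaded with Fura-2 AM, read in a FlexStation. Ca2+ transient = 340/380 ratio peak minus baseline. Agonism (Emax as % of maximal LPA 18:1 response) and inhibition of LPA-induced transients were measured.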

[6] = target: T3, Lysophosphatidic acid receptor 3 (Homo sapiens, UniProt Q9UBY5); assay: Inhibition of LPA-induced calcium transients in RH7777 rat hepatoma cells expressing LPA3 receptor; No effect; format: functional, cell-based; method in brief: as §2
T3 sequence (Q9UBY5 whole entry): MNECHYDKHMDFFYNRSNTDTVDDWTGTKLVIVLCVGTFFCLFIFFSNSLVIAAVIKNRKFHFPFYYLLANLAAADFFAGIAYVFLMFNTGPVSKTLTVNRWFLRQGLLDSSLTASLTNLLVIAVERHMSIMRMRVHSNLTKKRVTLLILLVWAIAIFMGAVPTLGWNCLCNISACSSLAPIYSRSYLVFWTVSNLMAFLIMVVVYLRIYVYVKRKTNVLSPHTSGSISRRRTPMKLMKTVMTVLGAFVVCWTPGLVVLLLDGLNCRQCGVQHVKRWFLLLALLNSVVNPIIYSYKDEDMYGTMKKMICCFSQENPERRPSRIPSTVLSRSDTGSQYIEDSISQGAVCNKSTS

[7] = target: T3, Lysophosphatidic acid receptor 3; assay: Binding affinity for Lysophosphatidic acid receptor 3 expressed in RH7777 rat hepatoma cells; format: cell-based; method in brief: as §2
[8] = target: T3, Lysophosphatidic acid receptor 3; assay: Inhibition of LPA-induced calcium transients in RH7777 rat hepatoma cells expressing LPA3 receptor; format: functional, cell-based; method in brief: as §2

T2 sequence (Q9HBW0 whole entry): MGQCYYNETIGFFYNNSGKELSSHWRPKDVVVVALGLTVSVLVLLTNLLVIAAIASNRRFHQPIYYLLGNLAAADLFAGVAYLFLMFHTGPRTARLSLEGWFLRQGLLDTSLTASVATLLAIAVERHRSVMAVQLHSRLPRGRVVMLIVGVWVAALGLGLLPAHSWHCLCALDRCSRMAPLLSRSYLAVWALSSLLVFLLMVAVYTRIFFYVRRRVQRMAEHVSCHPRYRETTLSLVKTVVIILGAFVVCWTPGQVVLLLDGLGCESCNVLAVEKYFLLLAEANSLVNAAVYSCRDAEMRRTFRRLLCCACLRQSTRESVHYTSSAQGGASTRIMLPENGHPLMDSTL
T1 sequence (Q92633 whole entry): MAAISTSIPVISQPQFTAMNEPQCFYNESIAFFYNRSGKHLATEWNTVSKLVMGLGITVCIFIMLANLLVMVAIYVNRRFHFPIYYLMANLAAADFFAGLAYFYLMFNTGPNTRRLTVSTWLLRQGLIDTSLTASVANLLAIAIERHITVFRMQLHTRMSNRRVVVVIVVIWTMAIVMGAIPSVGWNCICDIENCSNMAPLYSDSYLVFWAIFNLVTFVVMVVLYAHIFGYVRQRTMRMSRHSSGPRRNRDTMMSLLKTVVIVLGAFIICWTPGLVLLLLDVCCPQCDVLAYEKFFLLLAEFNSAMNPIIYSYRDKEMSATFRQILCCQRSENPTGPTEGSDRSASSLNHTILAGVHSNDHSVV

EC50 [1]: Not Active
IC50 (PC-3): Partial antagonist
IC50 [2]: Not Active
pEC50 [3]: ~4.96
IC50 [4]: Not Active
EC50 [6]: Not Active
pKi [7]: 5.63
pIC50 [8]: 5.25
SMILES: CCCCCCCCCCCCCCCC(=O)N[C@@H](Cc1ccc(OP(=O)(O)O)cc1)C(=O)O
Emax [5]: 25%

Source: ChEMBL document CHEMBL1140336, “Synthesis, structure-activity relationships, and biological evaluation of fatty alcohol phosphates as lysophosphatidic acid receptor ligands, activators of PPARgamma, and inhibitors of autotaxin” (J Med Chem, 2005)
